Here are results for 18 compounds from ChEMBL document CHEMBL4706568, “Some thermodynamic effects of varying nonpolar surfaces in protein-ligand interactions” (Eur J Med Chem, 2020).

Square brackets hold non-standard residues; d marks the D form. Peptide text beside a SMILES is read from it. * marks the point of attachment. pY = N[C@@H](Cc1ccc(OP(=O)(O)O)cc1)C(=O)O; NHPhenethyl = c1ccc(CCN*)cc1; Ac6c = NC1(C(=O)O)CCCCC1; NHBn = c1ccc(CN*)cc1

For assay [1], the target named is Growth factor receptor-bound protein 2 (Homo sapiens) (UniProt P62993). The experiment in a line: Binding affinity to Grb2-SH2 domain (53 to 163 residues) (unknown origin) expressed in Escherichia coli assessed as change in enthalpy by ITC analysis. An outline of the steps:
(§1)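 Grb2 SH2 residues 53–163 expressed in E. coli SG13009 (IPTG induction), purified by phosphotyrosine affinity, Q-Sepharose and size exclusion to isolate monomer. Protein diluted to 65–85 μM, ligand ~1 mM, both in 50 mM HEPES, 150 mM NaCl, pH 7.50. VP-ITC at 25 °C, ~35 injections of 7–9 μL ligand, buffer heats subtracted, n normalized to 1.00; ≥3 runs averaged.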
In general terms: ITC needs no label: the signal is the heat of the interaction.

The target is the same in assay [2]. The experiment in a line: Binding affinity to Grb2-SH2 domain (53 to 163 residues) (unknown origin) expressed in Escherichia coli assessed as change in entropy by ITC analysis. In short, it runs like this:
as §1

For assay [3] the target is unchanged. Nature of the assay: Binding affinity to Grb2-SH2 domain (53 to 163 residues) (unknown origin) expressed in Escherichia coli assessed as change in gibbs free energy by ITC analysis. In short, it runs like this:
as §1

For assay [4] the target is unchanged. Nature of the assay: Binding affinity to Grb2-SH2 domain (53 to 163 residues) (unknown origin) expressed in Escherichia coli assessed as association constant by ITC analysis. An outline of the steps:
as §1

Growth factor receptor-bound protein 2 (Homo sapiens), sequence (P62993 whole entry, looked up, the tested form may be a part): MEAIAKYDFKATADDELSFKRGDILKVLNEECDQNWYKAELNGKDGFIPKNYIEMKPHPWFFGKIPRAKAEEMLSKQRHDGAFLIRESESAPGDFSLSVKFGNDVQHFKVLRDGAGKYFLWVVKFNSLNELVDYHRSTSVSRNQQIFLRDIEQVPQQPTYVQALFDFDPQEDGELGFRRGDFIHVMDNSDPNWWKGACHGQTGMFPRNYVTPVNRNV

On to `CC(=O)N[C@@H](Cc1ccc(OP(=O)(O)O)cc1)C(=O)NC1(C(=O)N[C@@H](CC(N)=O)C(=O)NCCCn2ccc3ccccc32)CCCCC1`, for which the deltaH in assay [1] was -9.1 kcal/mol. For the same compound, the -TdeltaS in assay [2] is -1 kcal/mol. Moreover, the deltaG in assay [3] was -10.1 kcal/mol. Besides, the Ka in assay [4] was 2.7 10^7/M.

As to `CC(=O)N[C@@H](Cc1ccc(OP(=O)(O)O)cc1)C(=O)NC1(C(=O)N[C@@H](CC(N)=O)C(=O)NCc2ccccc2)CCCCC1` (Ac-[pY]-[Ac6c]-Asn-NHBn), in assay [1], the deltaH was -7.5 kcal/mol. For the same compound, in assay [2], the -TdeltaS was -2.1 kcal/mol. Further, the deltaG in assay [3] is -9.6 kcal/mol. Further, in assay [4], the Ka was 1.2 10^7/M.

In the case of `CC(=O)N[C@@H](Cc1ccc(OP(=O)(O)O)cc1)C(=O)NC1(C(=O)N[C@@H](CC(N)=O)C(=O)NCCCc2ccc(C)cc2)CCCCC1`, the deltaH in assay [1] is -8.6 kcal/mol. In addition, in assay [2], the -TdeltaS is -1.7 kcal/mol. Also, in assay [3], the deltaG was -10.3 kcal/mol. Also, the Ka in assay [4] is 4 10^7/M.

As to `CC(=O)N[C@@H](Cc1ccc(OP(=O)(O)O)cc1)C(=O)NC1(C(=O)N[C@@H](CC(N)=O)C(=O)NCCCC(C)C)CCCCC1`, the deltaH in assay [1] is -7.9 kcal/mol. Further, the -TdeltaS in assay [2] is -1.9 kcal/mol. Also, the deltaG in assay [3] is -9.8 kcal/mol. The Ka in assay [4] was 1.6 10^7/M.

Take `CC(=O)N[C@@H](Cc1ccc(OP(=O)(O)O)cc1)C(=O)NC1(C(=O)N[C@@H](CC(N)=O)C(=O)NCCCc2cn(C)c3ccccc23)CCCCC1`: the deltaH in assay [1] was -10.2 kcal/mol. In addition, the -TdeltaS in assay [2] was -0.2 kcal/mol. In addition, in assay [3], the deltaG was -10.4 kcal/mol. The Ka in assay [4] is 4.9 10^7/M.

In the case of `CC(=O)N[C@@H](Cc1ccc(OP(=O)(O)O)cc1)C(=O)NC1(C(=O)N[C@@H](CC(N)=O)C(=O)NCCCc2ccc(Cl)cc2)CCCCC1`, in assay [1], the deltaH was -9.1 kcal/mol. In addition, the -TdeltaS in assay [2] was -1.4 kcal/mol. For the same compound, the deltaG in assay [3] was -10.5 kcal/mol. For the same compound, the Ka in assay [4] was 4.7 10^7/M.

Regarding `CC(=O)N[C@@H](Cc1ccc(OP(=O)(O)O)cc1)C(=O)NC1(C(=O)N[C@@H](CC(N)=O)C(=O)NCCCCCc2ccccc2)CCCCC1`, the deltaH in assay [1] was -7.9 kcal/mol. In addition, the -TdeltaS in assay [2] was -2.3 kcal/mol. Also, the deltaG in assay [3] was -10.2 kcal/mol. In assay [4], the Ka was 2.8 10^7/M.

Take `CC(=O)N[C@@H](Cc1ccc(OP(=O)(O)O)cc1)C(=O)NC1(C(=O)N[C@@H](CC(N)=O)C(N)=O)CCCCC1` (Ac-[pY]-[Ac6c]-Asn-NH2): in assay [1], the deltaH was -8.5 kcal/mol. Besides, the -TdeltaS in assay [2] is -0.8 kcal/mol. For the same compound, the deltaG in assay [3] is -9.3 kcal/mol. Moreover, the Ka in assay [4] was 0.7 10^7/M.

Consider `CC(=O)N[C@@H](Cc1ccc(OP(=O)(O)O)cc1)C(=O)NC1(C(=O)N[C@@H](CC(N)=O)C(=O)NCCCCC(C)C)CCCCC1`, for which, in assay [1], the deltaH is -7.8 kcal/mol. The -TdeltaS in assay [2] was -2 kcal/mol. Further, the deltaG in assay [3] was -9.8 kcal/mol. Moreover, the Ka in assay [4] was 1.7 10^7/M.

On to `CC(=O)N[C@@H](Cc1ccc(OP(=O)(O)O)cc1)C(=O)NC1(C(=O)N[C@@H](CC(N)=O)C(=O)NCCc2ccccc2)CCCCC1` (Ac-[pY]-[Ac6c]-Asn-NHPhenethyl), for which the deltaH in assay [1] is -7.7 kcal/mol. In addition, in assay [2], the -TdeltaS was -2.1 kcal/mol. Further, in assay [3], the deltaG was -9.8 kcal/mol. Also, in assay [4], the Ka is 1.5 10^7/M.

For `CC(=O)N[C@@H](Cc1ccc(OP(=O)(O)O)cc1)C(=O)NC1(C(=O)N[C@@H](CC(N)=O)C(=O)NCCCC2CCCCC2)CCCCC1`, the deltaH in assay [1] was -8 kcal/mol. Also, the -TdeltaS in assay [2] is -1.9 kcal/mol. For the same compound, the deltaG in assay [3] is -9.9 kcal/mol. For the same compound, the Ka in assay [4] was 1.9 10^7/M.

As for `CC(=O)N[C@@H](Cc1ccc(OP(=O)(O)O)cc1)C(=O)NC1(C(=O)N[C@@H](CC(N)=O)C(=O)NCCCc2cccc3ccccc23)CCCCC1`, in assay [1], the deltaH is -9.6 kcal/mol. The -TdeltaS in assay [2] is -1 kcal/mol. Besides, the deltaG in assay [3] is -10.6 kcal/mol. In addition, the Ka in assay [4] was 6 10^7/M.

Turning to `CC(=O)N[C@@H](Cc1ccc(OP(=O)(O)O)cc1)C(=O)NC1(C(=O)N[C@@H](CC(N)=O)C(=O)NCc2cn(C)c3ccccc23)CCCCC1`, in assay [1], the deltaH was -6.7 kcal/mol. Besides, in assay [2], the -TdeltaS is -2.8 kcal/mol. In assay [3], the deltaG is -9.5 kcal/mol. For the same compound, the Ka in assay [4] is 1.1 10^7/M.

Take `CC(=O)N[C@@H](Cc1ccc(OP(=O)(O)O)cc1)C(=O)NC1(C(=O)N[C@@H](CC(N)=O)C(=O)NCCCCc2ccccc2)CCCCC1`: the deltaH in assay [1] was -7.7 kcal/mol. The -TdeltaS in assay [2] was -2.1 kcal/mol. Further, the deltaG in assay [3] is -9.8 kcal/mol. In addition, the Ka in assay [4] was 1.5 10^7/M.

`CC(=O)N[C@@H](Cc1ccc(OP(=O)(O)O)cc1)C(=O)NC1(C(=O)N[C@@H](CC(N)=O)C(=O)NCCCc2c[nH]c3ccccc23)CCCCC1`: the deltaH in assay [1] was -9.1 kcal/mol. For the same compound, the -TdeltaS in assay [2] is -1.2 kcal/mol. Besides, in assay [3], the deltaG was -10.3 kcal/mol. In assay [4], the Ka was 3.5 10^7/M.

As for `COc1ccc(CCCNC(=O)[C@H](CC(N)=O)NC(=O)C2(NC(=O)[C@H](Cc3ccc(OP(=O)(O)O)cc3)NC(C)=O)CCCCC2)cc1`, the deltaH in assay [1] is -9.1 kcal/mol. Also, the -TdeltaS in assay [2] is -1.4 kcal/mol. Also, the deltaG in assay [3] is -10.5 kcal/mol. Further, the Ka in assay [4] is 5 10^7/M.

Regarding `CC(=O)N[C@@H](Cc1ccc(OP(=O)(O)O)cc1)C(=O)NC1(C(=O)N[C@@H](CC(N)=O)C(=O)NCCCc2ccccc2)CCCCC1`, in assay [1], the deltaH is -8.8 kcal/mol. Also, the -TdeltaS in assay [2] was -1.3 kcal/mol. Besides, in assay [3], the deltaG was -10.1 kcal/mol. For the same compound, the Ka in assay [4] is 2.6 10^7/M.

`CC(=O)N[C@@H](Cc1ccc(OP(=O)(O)O)cc1)C(=O)NC1(C(=O)N[C@@H](CC(N)=O)C(=O)NCCc2cn(C)c3ccccc23)CCCCC1`: in assay [1], the deltaH is -8.1 kcal/mol. The -TdeltaS in assay [2] is -2 kcal/mol. In assay [3], the deltaG is -10.1 kcal/mol. In addition, the Ka in assay [4] was 2.4 10^7/M.
